ChEMBL document CHEMBL5346868 (Eur J Med Chem, 2023)

Experiments:
Zika virus = experiment: Antiviral activity against ZIKV MR766 infected in african green monkey Vero E6 cells assessed as decline in virus induced cytopathogenicity measured after 5 days by MTS based microscopic analysis; type: functional, organism-based; conditions: MR766, Vero C1008, 120 h
In short: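 Vero E6 cells (10^4/well) are seeded in MEM with 2% FCS and left to adhere overnight. Cells are then infected with ZIKV MR766 (passaged in C6/36 cells) and given 2-fold serial compound dilutions. After 5 days, CPE is scored by MTS and by microscopy of fixed, stained cells. EC50 is the 50% antiviral effect.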

[1] = Selectivity index, ratio of CC50 for human RD cells to EC50 for antiviral activity against human Enterovirus 71; type: toxicity; conditions: read-out: Ratio CC50/EC50
In short: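 SI is calculated as CC50 on uninfected RD cells divided by EC50 in the 3-day EV71 BrCr CPE-reduction MTS assay.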

[2] = Cytotoxicity against african green monkey Vero E6 cells by MTS assay; type: toxicity, cell-based, Vero C1008; conditions: chlorocebus sabaeus
In short: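 Cytotoxicity is measured on treated, uninfected Vero E6 cells in parallel with the antiviral assays, using a standard MTS assay. CC50 is the concentration causing a 50% adverse effect on host cells.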

SARS-CoV-2 = experiment: Antiviral activity against SARS-CoV-2 BetaCoV/Belgium/GHB-03021/2020 infected in african green monkey Vero cells assessed as decline in virus induced cytopathogenicity measured after 4 days by argon laser scanning microscopic analysis; type: functional, organism-based; conditions: Severe acute respiratory syndrome coronavirus 2, BetaCoV/Belgium/GHB-03021/2020, Vero, 96 h
[3] = Cytotoxicity against human RD cells by MTS assay; type: toxicity, cell-based
In short: (§1)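 Treated, uninfected RD or HeLa cells are run alongside the matching enterovirus CPE assays, with viability read by MTS. CC50 is the concentration giving a 50% adverse effect on host cells.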

Enterovirus A71 [4] = experiment: Antiviral activity against human Enterovirus 71 BrCr infected in human RD cells assessed as reduction of virus induced cytopathic effect incubated for 3 days by MTS assay; type: functional, organism-based; conditions: Enterovirus A, 72 h
In short: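 Confluent RD cells (EMEM, 10% heat-inactivated FBS) are infected with ~100 CCID50 of EV71 BrCr and treated with a compound dilution series. After 3 days at 37 °C, 5% CO2, residual viability is measured by MTS. EC50 is the concentration giving 50% antiviral effect, from at least 2–3 independent experiments.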

Coxsackievirus B3 = experiment: Antiviral activity against Coxsackievirus B3 infected in african green monkey Vero cells assessed as reduction of virus induced cytopathic effect incubated for 3 days by MTS assay; type: functional, organism-based; conditions: Enterovirus B, 72 h
In short: (§2)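 Same setup as the EV71 assay: confluent monolayers (Vero A for CVB3; HeLa for CVA21, EV68, HRV-A02, HRV-B14) are infected with virus and treated with a compound dilution series. Incubation is 3 days at 37 °C, 5% CO2, and residual viability is read by MTS. EC50 is the 50% effective concentration, mean of at least 2 independent experiments.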

rhinovirus A2 = experiment: Antiviral activity against Human rhinovirus 2 infected in human HeLa cells assessed as reduction of virus induced cytopathic effect incubated for 3 days by MTS assay; type: functional, organism-based; conditions: Rhinovirus A, 72 h; in short: as §2
[5] = Cytotoxicity against african green monkey Vero cells by MTS assay; type: toxicity, cell-based; conditions: chlorocebus sabaeus
Coxsackievirus A21 = experiment: Antiviral activity against Coxsackievirus 21 infected in human HeLa cells assessed as reduction of virus induced cytopathic effect incubated for 3 days by MTS assay; type: functional, organism-based; conditions: Enterovirus C, 72 h
In short: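 HeLa cells infected with coxsackievirus A21 (~100 CCID50) and treated with a compound dilution series, as in the EV71 set-up. Incubation was 3 days at 37 °C, 5% CO2, with residual viability quantified by MTS. EC50 is the concentration giving 50% antiviral effect. Values are means of ≥2 independent experiments.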

enterovirus D68 = experiment: Antiviral activity against Human enterovirus 68 infected in human HeLa cells assessed as reduction of virus induced cytopathic effect incubated for 3 days by MTS assay; type: functional, organism-based; conditions: Enterovirus D, 72 h; in short: as §2
rhinovirus B14 = experiment: Antiviral activity against Human rhinovirus 14 infected in human HeLa cells assessed as reduction of virus induced cytopathic effect incubated for 3 days by MTS assay; type: functional, organism-based; conditions: Rhinovirus B, 72 h; in short: as §2
[6] = Cytotoxicity against human HeLa cells by MTS assay; type: toxicity, cell-based; in short: as §1
METTL3/METTL14 = METTL3/METTL14 (Homo sapiens, UniProt Q86U44); experiment: Inhibition of human recombinant full length METTL3/human N-terminal FLAG-tagged METTL14 expressed in SF9 cells assessed as methyltransferase residual activity using ssRNA 5'-rUrArC rArCrU rCrGrA rUrCrU rGrGrA rCrUrA rArArG rCrUrG rCrUrC -3' as substrate incubated for 20 mins followed by H-SAM addition measured after 2 hrs by radio isotope reaction system analysis
Chain of METTL3/METTL14 (Q86U44 whole entry): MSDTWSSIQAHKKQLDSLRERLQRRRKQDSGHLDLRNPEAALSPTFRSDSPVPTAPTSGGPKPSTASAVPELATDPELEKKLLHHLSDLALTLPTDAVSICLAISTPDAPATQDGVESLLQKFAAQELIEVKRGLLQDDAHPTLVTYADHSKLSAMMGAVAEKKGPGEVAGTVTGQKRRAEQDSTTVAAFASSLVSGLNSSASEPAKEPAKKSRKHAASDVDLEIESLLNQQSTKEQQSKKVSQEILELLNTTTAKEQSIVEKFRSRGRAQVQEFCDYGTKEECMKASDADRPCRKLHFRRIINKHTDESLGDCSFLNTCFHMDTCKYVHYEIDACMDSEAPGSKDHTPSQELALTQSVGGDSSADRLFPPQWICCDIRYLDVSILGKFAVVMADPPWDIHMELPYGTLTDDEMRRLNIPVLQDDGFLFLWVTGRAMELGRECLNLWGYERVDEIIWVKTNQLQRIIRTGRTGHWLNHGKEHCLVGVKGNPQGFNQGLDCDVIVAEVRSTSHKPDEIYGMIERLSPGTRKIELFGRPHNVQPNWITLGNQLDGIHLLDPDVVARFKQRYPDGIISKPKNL
Chain of METTL3/METTL14 (Q9HCE5 whole entry, further chain): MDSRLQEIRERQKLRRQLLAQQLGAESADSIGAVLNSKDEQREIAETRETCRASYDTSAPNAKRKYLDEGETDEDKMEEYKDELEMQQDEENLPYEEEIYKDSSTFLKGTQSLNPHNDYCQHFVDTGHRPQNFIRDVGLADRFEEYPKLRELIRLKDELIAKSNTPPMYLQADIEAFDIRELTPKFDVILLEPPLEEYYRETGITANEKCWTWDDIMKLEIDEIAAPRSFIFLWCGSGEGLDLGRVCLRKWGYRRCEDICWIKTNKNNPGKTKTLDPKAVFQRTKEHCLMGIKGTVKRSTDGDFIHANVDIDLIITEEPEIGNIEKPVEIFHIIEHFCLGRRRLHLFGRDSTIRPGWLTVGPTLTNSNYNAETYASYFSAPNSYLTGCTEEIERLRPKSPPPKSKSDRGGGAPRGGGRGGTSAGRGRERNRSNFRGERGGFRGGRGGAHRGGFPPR
In short: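 Compound is pre-incubated for 20 min at room temperature, then 1 μM [3H-methyl]SAM is added for 2 h at room temperature. Activity is reported as % remaining, screened at 100 μM, with IC50 from curve fits.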

Enterovirus A71 [7] = experiment: Antiviral activity against human enterovirus 71 infected in african green monkey vero cells; type: functional, organism-based; conditions: Enterovirus A

Row | SMILES | EC50 (Zika virus) [µM] | selectivity ratio [1] | CC50 [2] [µM] | EC50 (SARS-CoV-2) [µM] | CC50 [3] [µM] | EC50 (Enterovirus A71 [4]) [µM] | EC50 (Coxsackievirus B3) [µM] | EC50 (rhinovirus A2) [µM] | CC50 [5] [µM] | EC50 (Coxsackievirus A21) [µM] | EC50 (enterovirus D68) [µM] | EC50 (rhinovirus B14) [µM] | CC50 [6] [µM] | IC50 (METTL3/METTL14) [µM] | EC50 (Enterovirus A71 [7]) [µM]
1 | OC[C@H]1O[C@@H](n2cnc3c(NCc4cccc(Cl)c4)ncnc32)[C@H](O)[C@@H]1O | > 100 | 403 | > 100 | > 100 | 42.7 | 0.106 | – | – | – | – | – | – | – | – | –
2 | Cc1cccc(CNc2ncnc3c2ncn3[C@@H]2O[C@H](CO)[C@@H](O)[C@H]2O)c1 | > 100 | > 1060 | > 100 | > 100 | > 100 | 0.094 | > 100 | > 100 | > 100 | 36.4 | 8.9 | > 100 | > 100 | – | –
3 | C[C@H](NP(=O)(OC[C@H]1O[C@@H](n2ccc3c(NCc4cccc(C(F)(F)F)c4)ncnc32)[C@H](O)[C@@H]1O)Oc1ccccc1)C(=O)OCc1ccccc1 (some centres not stated) | – | 70.8 | > 100 | > 100 | 42.5 | 0.6 | – | – | – | – | – | – | – | – | –
4 | OC[C@H]1O[C@@H](n2ccc3c(NCc4cccc(Cl)c4)ncnc32)[C@H](O)[C@@H]1O | > 100 | > 301 | > 100 | > 100 | > 20 | 0.065 | – | – | – | – | – | – | – | 58.8 | –
5 | CSC[C@H]1O[C@@H](n2cnc3c(NCc4cccc(C)c4)ncnc32)[C@H](O)[C@@H]1O | > 100 | > 83.5 | > 100 | > 100 | > 75 | 0.898 | > 100 | > 100 | > 50 | > 100 | > 100 | > 100 | > 100 | – | –
6 | CC(Nc1ncnc2c1ncn2[C@@H]1O[C@H](CO)[C@@H](O)[C@H]1O)c1cccc(Cl)c1 (some centres not stated) | > 100 | > 93.5 | > 100 | > 100 | > 100 | 1.07 | > 100 | > 100 | > 100 | > 100 | > 100 | > 100 | > 100 | – | –
7 | COC(=O)[C@H](CCSC[C@H]1O[C@@H](n2cnc3c(NCc4cccc(Cl)c4)ncnc32)[C@H](O)[C@@H]1O)NC(=O)C(F)(F)F | > 100 | > 16.9 | > 100 | > 100 | > 100 | 4.5 | > 100 | > 100 | > 100 | 54.6 | > 100 | > 100 | > 100 | – | –
8 | CSC[C@H]1O[C@@H](n2cnc3c(NCc4ccccc4Cl)ncnc32)[C@H](O)[C@@H]1O | > 100 | > 38.3 | > 100 | > 100 | > 100 | 2.61 | – | – | – | – | – | – | – | – | –
9 | C#C[C@@]1(O)[C@H](O)[C@@H](CO)O[C@H]1n1ccc2c(N)ncnc21 | – | – | – | – | – | – | – | – | – | – | – | – | – | – | 0.625
10 | CSC[C@H]1O[C@@H](n2cnc3c(NCc4ccc(Cl)cc4)ncnc32)[C@H](O)[C@@H]1O | > 100 | > 12.1 | > 100 | > 100 | > 100 | 8.05 | – | – | – | – | – | – | – | – | –
11 | OC[C@H]1O[C@@H](n2cnc3c(NCc4ccc(Cl)cc4)ncnc32)[C@H](O)[C@@H]1O | > 100 | > 424 | > 100 | > 100 | > 100 | 0.236 | – | – | – | – | – | – | – | – | –
12 | C[C@@]1(O)[C@H](O)[C@@H](CO)O[C@H]1n1ccc2c(N)ncnc21 [BETA-2'-C-METHYL-7-DEAZA-ADENOSINE] | 20 | – | > 300 | – | – | – | – | – | – | – | – | – | – | – | –
13 | OC[C@H]1O[C@@H](n2cnc3c(NCc4ccccc4Cl)ncnc32)[C@H](O)[C@@H]1O | > 100 | 241 | > 100 | > 100 | 28.2 | 0.117 | – | – | – | – | – | – | – | – | –
